ChEMBL document CHEMBL1949603, “Discovery of CS-0777: A Potent, Selective, and Orally Active S1P1 Agonist” (ACS Med Chem Lett, 2011)
The source made the active and inactive calls. No cut-off for these calls is given here.

Tests used:
[1] = biological target: Sphingosine 1-phosphate receptor 3 (Homo sapiens, UniProt Q99500); assay: Agonist activity at human S1P3R expressed in CHO-K1 cells by [35S]GTPgammaS binding assay; type: functional, cell-based
How it was run: (§1)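 Agonist-evoked [35S]GTPγS binding was measured on human or rat S1P1 or S1P3 expressed in transfected CHO-K1 cells.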

[2] = biological target: Sphingosine 1-phosphate receptor 2 (Homo sapiens) (UniProt O95136); assay: Binding affinity to human S1P2R
[3] = biological target: Sphingosine 1-phosphate receptor 1 (Homo sapiens, UniProt P21453); assay: Agonist activity at human S1P1 receptor expressed in CHO-K1 cells by [35S]GTPgammaS binding assay; type: functional, cell-based; how it was run: as §1
[4] = species on record: Rattus norvegicus; assay: Selectivity ratio of EC50 for rat S1P3R to EC50 for rat S1P1R; how it was run: as §1
[5] = species on record: Homo sapiens; assay: Selectivity ratio of EC50 for human S1P3R to EC50 for human S1P1R; how it was run: as §1
[6] = biological target: Sphingosine 1-phosphate receptor 1 (Rattus norvegicus, UniProt P48303); assay: Agonist activity at rat S1P1 receptor expressed in CHO-K1 cells by [35S]GTPgammaS binding assay; type: functional, cell-based; how it was run: as §1
[7] = biological target: Sphingosine 1-phosphate receptor 5 (Homo sapiens, UniProt Q9H228); assay: Agonist activity at human S1P5R; type: functional
[8] = Agonist activity at rat S1P3R expressed in CHO-K1 cells by [35S]GTPgammaS binding assay; type: functional, cell-based; how it was run: as §1
[9] = Total body clearance in Sprague-Dawley rat at 1 mg/kg, iv; type: ADME, organism-based; design: dose 1 mg/kg, route intravenous; conditions: in vivo
How it was run: (§2)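 Clearance and steady-state volume of distribution were calculated from blood data after intravenous dosing of the parent drug to male Sprague−Dawley rats at 0.1 or 1 mg/kg. Values are mean ± SD of four animals.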

[10] = test system: Rattus norvegicus; assay: Lymphopenic activity in Lewis rat assessed as reduction in blood lymphocyte counts at 0.1 mg/kg, po after 12 hrs relative to control; type: functional; design: scale not given: the % may be the effect or the level left
How it was run: (§3)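 Lewis rats received one oral dose of 0.1 or 1 mg/kg in 1% MC vehicle. Lymphocytes were counted by automatic hemacytometer and expressed relative to vehicle controls. n = 5 per group, mean ± SE.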

[11] = test system: Rattus norvegicus; assay: AUC (0 to infinity) in Sprague-Dawley rat assessed as CS-0777-phosphate at 1 mg/kg, po; type: ADME, organism-based, Plasma; design: time infinity, dose 1 mg/kg, route oral; conditions: in vivo
How it was run: (§4)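 Male Sprague−Dawley rats given one oral dose of parent drug at 0.1 or 1 mg/kg. Blood levels of parent and phosphate metabolite were measured over time. Bioavailability of the phosphate is the ratio of its AUC after oral dosing to its AUC after intravenous parent dosing at the same dose. Values are mean ± SD of four animals.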

[12] = test system: Rattus norvegicus; assay: Lymphopenic activity in Lewis rat assessed as recovery of blood lymphocytes at 1 mg/kg, po after 48 hrs relative to control; type: functional; how it was run: as §3
[13] = Half life in Sprague-Dawley rat at 1 mg/kg, po; type: ADME, organism-based; design: dose 1 mg/kg, route oral; conditions: in vivo; how it was run: as §4
[14] = test system: Rattus norvegicus; assay: Oral bioavailability in Sprague-Dawley rat assessed as CS-0777-phosphate at 0.1 mg/kg; type: ADME, organism-based; conditions: in vivo; how it was run: as §4
[15] = AUC (0 to infinity) in Sprague-Dawley rat at 1 mg/kg, po; type: ADME, organism-based, Plasma; design: time infinity, dose 1 mg/kg, route oral; conditions: blood; how it was run: as §4
[16] = test system: Rattus norvegicus; assay: AUC (0 to infinity) in Sprague-Dawley rat assessed as CS-0777-phosphate at 0.1 mg/kg, po; type: ADME, organism-based, Plasma; design: dose 0.1 mg/kg, route oral, time infinity; conditions: in vivo; how it was run: as §4
[17] = test system: Rattus norvegicus; assay: Lymphopenic activity in Lewis rat assessed as recovery in blood lymphocyte counts at 1 mg/kg, po after 5 days; type: functional, organism-based; design: dose 1 mg/kg; how it was run: as §3
[18] = Total body clearance in Sprague-Dawley rat at 0.1 mg/kg, iv; type: ADME, organism-based; design: dose 0.1 mg/kg, route intravenous; conditions: in vivo; how it was run: as §2
[19] = Cmax in Sprague-Dawley rat at 0.1 mg/kg, po; type: ADME, organism-based; design: dose 0.1 mg/kg, route oral; conditions: in vivo; how it was run: as §4
[20] = test system: Rattus norvegicus; assay: Lymphopenic activity in Lewis rat assessed as reduction in blood lymphocyte counts at 1 mg/kg, po after 12 hrs relative to control; type: functional; design: scale not given: the % may be the effect or the level left; how it was run: as §3
[21] = test system: Rattus norvegicus; assay: Half life in Sprague-Dawley rat assessed as CS-0777-phosphate at 0.1 mg/kg, po; type: ADME, organism-based; design: dose 0.1 mg/kg, route oral; conditions: in vivo; how it was run: as §4
[22] = Volume of distribution at steady state in Sprague-Dawley rat at 1 mg/kg, iv; type: ADME, organism-based; design: dose 1 mg/kg, route intravenous; conditions: in vivo, read-out: Vdss; how it was run: as §2
[23] = test system: Rattus norvegicus; assay: Cmax in Sprague-Dawley rat assessed as CS-0777-phosphate at 1 mg/kg, po; type: ADME, organism-based; design: dose 1 mg/kg, route oral; conditions: in vivo; how it was run: as §4
[24] = test system: Rattus norvegicus; assay: Tmax in Sprague-Dawley rat assessed as CS-0777-phosphate at 1 mg/kg, po; type: ADME, organism-based; design: dose 1 mg/kg, route oral; conditions: in vivo; how it was run: as §4
[25] = Tmax in Sprague-Dawley rat at 1 mg/kg, po; type: ADME, organism-based; design: dose 1 mg/kg, route oral; conditions: in vivo; how it was run: as §4
[26] = Tmax in Sprague-Dawley rat at 0.1 mg/kg, po; type: ADME, organism-based; design: dose 0.1 mg/kg, route oral; conditions: in vivo; how it was run: as §4
[27] = test system: Rattus norvegicus; assay: Reduction of cumulative disease score in Lewis rat EAE model at 1 mg/kg, po administered daily for 20 days measured after 8 to 21 days relative to control; type: functional, organism-based; design: dose 1 mg/kg
How it was run: (§5)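 EAE was induced in 6-week-old female Lewis rats by injecting guinea pig myelin basic protein fragment 68−82 with adjuvant into both hind footpads on day 0. Dosing was oral, daily on days 0–20 (0.01–1 mg/kg). Clinical score (0–6 scale) was recorded daily on days 8–21 and summed to a cumulative score. Analysis used a nonparametric Dunnett test versus vehicle.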

[28] = test system: Rattus norvegicus; assay: Lymphopenic activity in Lewis rat assessed as recovery in blood lymphocyte counts at 0.1 mg/kg, po after 5 days; type: functional, organism-based; design: dose 0.1 mg/kg; how it was run: as §3
[29] = Cmax in Sprague-Dawley rat at 1 mg/kg, po; type: ADME, organism-based; design: dose 1 mg/kg, route oral; conditions: in vivo; how it was run: as §4
[30] = test system: Rattus norvegicus; assay: Reduction of cumulative disease score in Lewis rat EAE model at 0.1 mg/kg, po administered daily for 20 days measured after 8 to 21 days relative to control; type: functional, organism-based; design: dose 0.1 mg/kg; how it was run: as §5
[31] = test system: Rattus norvegicus; assay: Oral bioavailability in Sprague-Dawley rat assessed as CS-0777-phosphate at 1 mg/kg; type: ADME, organism-based; conditions: in vivo; how it was run: as §4
[32] = test system: Rattus norvegicus; assay: Half life in Sprague-Dawley rat assessed as CS-0777-phosphate at 1 mg/kg, po; type: ADME, organism-based; design: dose 1 mg/kg, route oral; conditions: in vivo; how it was run: as §4
[33] = test system: Rattus norvegicus; assay: Tmax in Sprague-Dawley rat assessed as CS-0777-phosphate at 0.1 mg/kg, po; type: ADME, organism-based; design: dose 0.1 mg/kg, route oral; conditions: in vivo; how it was run: as §4
[34] = Oral bioavailability in Sprague-Dawley rat at 1 mg/kg; type: ADME, organism-based; conditions: in vivo; how it was run: as §4
[35] = AUC (0 to infinity) in Sprague-Dawley rat at 0.1 mg/kg, po; type: ADME, organism-based, Plasma; design: dose 0.1 mg/kg, route oral, time infinity; conditions: blood; how it was run: as §4
[36] = Half life in Sprague-Dawley rat at 0.1 mg/kg, po; type: ADME, organism-based; design: dose 0.1 mg/kg, route oral; conditions: in vivo; how it was run: as §4
[37] = Volume of distribution at steady state in Sprague-Dawley rat at 0.1 mg/kg, iv; type: ADME, organism-based; design: dose 0.1 mg/kg, route intravenous; conditions: in vivo, read-out: Vdss; how it was run: as §2
[38] = test system: Rattus norvegicus; assay: Cmax in Sprague-Dawley rat assessed as CS-0777-phosphate at 0.1 mg/kg, po; type: ADME, organism-based; design: dose 0.1 mg/kg, route oral; conditions: in vivo; how it was run: as §4
[39] = Oral bioavailability in Sprague-Dawley rat at 0.1 mg/kg; type: ADME, organism-based; conditions: in vivo; how it was run: as §4
[40] = test system: Rattus norvegicus; assay: Lymphopenic activity in Lewis rat assessed as recovery of blood lymphocytes at 0.1 mg/kg, po after 48 hrs relative to control; type: functional; how it was run: as §3

Sequence of Sphingosine 1-phosphate receptor 2 (Homo sapiens) (O95136 whole entry): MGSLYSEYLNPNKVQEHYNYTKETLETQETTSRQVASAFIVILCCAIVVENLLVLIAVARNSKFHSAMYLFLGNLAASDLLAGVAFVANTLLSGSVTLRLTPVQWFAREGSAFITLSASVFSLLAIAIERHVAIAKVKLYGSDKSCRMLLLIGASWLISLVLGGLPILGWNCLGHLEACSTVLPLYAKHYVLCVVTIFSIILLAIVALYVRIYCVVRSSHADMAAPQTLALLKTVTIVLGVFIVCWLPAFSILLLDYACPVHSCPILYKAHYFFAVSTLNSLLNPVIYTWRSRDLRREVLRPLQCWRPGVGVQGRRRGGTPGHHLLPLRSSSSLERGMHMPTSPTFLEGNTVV
Sequence of Sphingosine 1-phosphate receptor 1 (Rattus norvegicus, UniProt P48303) (P48303 whole entry): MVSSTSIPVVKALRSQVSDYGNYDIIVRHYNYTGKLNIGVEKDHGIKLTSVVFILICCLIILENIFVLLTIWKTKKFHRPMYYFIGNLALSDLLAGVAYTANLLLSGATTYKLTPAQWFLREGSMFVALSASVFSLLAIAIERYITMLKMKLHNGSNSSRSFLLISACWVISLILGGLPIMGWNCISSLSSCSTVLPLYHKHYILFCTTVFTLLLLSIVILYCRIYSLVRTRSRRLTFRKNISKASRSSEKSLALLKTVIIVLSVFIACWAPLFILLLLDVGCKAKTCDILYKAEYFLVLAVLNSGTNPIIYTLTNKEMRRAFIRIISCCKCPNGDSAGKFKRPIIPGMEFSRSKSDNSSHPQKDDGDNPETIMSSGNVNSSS
Sequence of Sphingosine 1-phosphate receptor 1 (Homo sapiens, UniProt P21453) (P21453 whole entry): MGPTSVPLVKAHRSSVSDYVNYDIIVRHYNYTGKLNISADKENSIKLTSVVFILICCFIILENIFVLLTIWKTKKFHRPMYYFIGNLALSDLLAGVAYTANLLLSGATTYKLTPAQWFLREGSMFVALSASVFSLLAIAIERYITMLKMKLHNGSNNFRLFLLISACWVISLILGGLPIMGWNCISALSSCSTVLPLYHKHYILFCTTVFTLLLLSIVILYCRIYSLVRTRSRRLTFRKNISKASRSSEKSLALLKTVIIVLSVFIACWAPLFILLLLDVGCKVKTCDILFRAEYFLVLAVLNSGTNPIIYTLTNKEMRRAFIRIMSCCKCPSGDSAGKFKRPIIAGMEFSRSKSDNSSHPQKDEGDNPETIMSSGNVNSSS
Sequence of Sphingosine 1-phosphate receptor 3 (Q99500 whole entry): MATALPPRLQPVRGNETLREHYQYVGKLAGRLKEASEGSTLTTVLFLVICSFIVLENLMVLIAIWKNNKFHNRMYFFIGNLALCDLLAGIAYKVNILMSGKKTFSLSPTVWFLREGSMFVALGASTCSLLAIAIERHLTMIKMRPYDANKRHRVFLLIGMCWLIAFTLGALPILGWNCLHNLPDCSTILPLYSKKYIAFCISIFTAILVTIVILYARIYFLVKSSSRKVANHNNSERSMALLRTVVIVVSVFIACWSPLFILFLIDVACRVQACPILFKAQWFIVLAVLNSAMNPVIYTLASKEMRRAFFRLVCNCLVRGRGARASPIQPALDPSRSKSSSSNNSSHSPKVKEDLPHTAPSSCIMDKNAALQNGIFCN
Sequence of Sphingosine 1-phosphate receptor 5 (Q9H228 whole entry): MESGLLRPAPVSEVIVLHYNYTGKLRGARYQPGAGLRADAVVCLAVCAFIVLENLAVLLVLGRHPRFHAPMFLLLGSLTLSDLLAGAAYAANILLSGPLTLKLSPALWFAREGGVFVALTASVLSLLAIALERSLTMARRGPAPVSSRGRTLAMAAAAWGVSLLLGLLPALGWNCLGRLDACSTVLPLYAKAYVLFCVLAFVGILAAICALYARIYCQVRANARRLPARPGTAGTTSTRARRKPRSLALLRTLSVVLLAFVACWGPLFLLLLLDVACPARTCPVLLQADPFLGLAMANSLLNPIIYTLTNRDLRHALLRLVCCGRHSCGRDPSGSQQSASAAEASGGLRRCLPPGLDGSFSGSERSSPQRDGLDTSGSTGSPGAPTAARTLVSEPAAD

## Cc1ccc(CCCC(=O)c2ccc(CC[C@@](C)(N)COP(=O)(O)O)n2C)cc1
[1]
  EC50: 350 nM
[2]
  Activity: inactive
[3]
  EC50: 1.1 nM
[4]
  Ratio EC50: 100
[5]
  Ratio EC50: 320
[6]
  EC50: 1.8 nM
[7]
  EC50: 21 nM
[8]
  EC50: 200 nM

## Cc1ccc(CCCC(=O)c2ccc(CC[C@@](C)(N)CO)n2C)cc1
[9]
  clearance: 2.02 L/h/kg
[10]
  Activity: 27.4%
[11]
  AUC: 6.28 µg·h/mL
[12]
  Activity: 30.1%
[13]
  half-life: 10.4 h
[14]
  F: 80.6%
[15]
  AUC(0-inf): 0.346 µg·h/mL
[16]
  AUC: 0.686 µg·h/mL
[17]
  Activity: inactive
[18]
  clearance: 2.28 L/h/kg
[19]
  Cmax: 0.00189 µg/mL
[20]
  Activity: 18.4%
[21]
  t1/2: 10.9 h
[22]
  Vd: 18.1 L/kg
[23]
  Cmax: 0.22 µg/mL
[24]
  Tmax: 9 h
[25]
  Tmax: 3.25 h
[26]
  Tmax: 4.75 h
[27]
  Activity: Active
[28]
  Activity: inactive
[29]
  Cmax: 0.0182 µg/mL
[30]
  Activity: Active
[31]
  F: 90.8%
[32]
  t1/2: 11.6 h
[33]
  Tmax: 9.5 h
[34]
  bioavailability: 69.5%
[35]
  AUC(0-inf): 0.0317 µg·h/mL
[36]
  half-life: 5.4 h
[37]
  Vd: 17.1 L/kg
[38]
  Cmax: 0.0264 µg/mL
[39]
  bioavailability: 72.2%
[40]
  Activity: 71.5%

## CCCCCCCCc1ccc(CC[C@](N)(CO)COP(=O)(O)O)cc1 [FTY720-P]
[2]
  Activity: inactive
[6]
  EC50: 0.29 nM
[8]
  EC50: 1.3 nM
